The results in this text go back to ChEMBL document CHEMBL4118144, “Design, Synthesis, and Testing of Potent, Selective Hepsin Inhibitors via Application of an Automated Closed-Loop Optimization Platform” (J Med Chem, 2018).

The structures appear in SMILES notation. Active and inactive are the calls of the source. No cut-off for these calls is given here.

Series [1] concerns the target T1, Serine protease hepsin (Homo sapiens, UniProt P05981). Kind of series: Inhibition of hepsin-mediated conversion of Pro-HGF into active form in human Hs578T cells assessed as decrease in MET phosphorylation at 1 to 10 uM preincubated for 30 mins followed by recombinant human pro-HGF addition measured after 30 mins by immunoblot method. Type of series: cell-based. Put shortly: (§1)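 Hs578T or HCC1937 breast cells incubated with DMSO or inhibitor, then 50 ng/mL recombinant human Pro-HGF added; MET pathway activation (phospho-MET) assessed by immunoblotting.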
A general note: A western blot detects proteins with antibodies after separation by electrophoresis.

Series [2] concerns the target Prothrombin (Homo sapiens) (UniProt P00734). Kind of series: Inhibition of human thrombin using Z-Gly-Pro-Arg-AMC as substrate at 10 uM after 60 mins by fluorescence spectrophotometric method relative to control. The method in brief: (§2)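 Panel of ten serine proteases; percent inhibition read at compound concentrations of 1 µM and 10 µM, each value the mean of 2 experiments.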

The target in series [3] is Dipeptidyl peptidase 4 (Homo sapiens) (UniProt P27487). Kind of series: Inhibition of recombinant full length human dipeptidyl peptidase 4 using GP-AMC as substrate at 1 uM after 10 mins by fluorescence spectrophotometric method relative to control. Put shortly: as §2
Dipeptidyl peptidase 4 (Homo sapiens), sequence (P27487 whole entry, looked up): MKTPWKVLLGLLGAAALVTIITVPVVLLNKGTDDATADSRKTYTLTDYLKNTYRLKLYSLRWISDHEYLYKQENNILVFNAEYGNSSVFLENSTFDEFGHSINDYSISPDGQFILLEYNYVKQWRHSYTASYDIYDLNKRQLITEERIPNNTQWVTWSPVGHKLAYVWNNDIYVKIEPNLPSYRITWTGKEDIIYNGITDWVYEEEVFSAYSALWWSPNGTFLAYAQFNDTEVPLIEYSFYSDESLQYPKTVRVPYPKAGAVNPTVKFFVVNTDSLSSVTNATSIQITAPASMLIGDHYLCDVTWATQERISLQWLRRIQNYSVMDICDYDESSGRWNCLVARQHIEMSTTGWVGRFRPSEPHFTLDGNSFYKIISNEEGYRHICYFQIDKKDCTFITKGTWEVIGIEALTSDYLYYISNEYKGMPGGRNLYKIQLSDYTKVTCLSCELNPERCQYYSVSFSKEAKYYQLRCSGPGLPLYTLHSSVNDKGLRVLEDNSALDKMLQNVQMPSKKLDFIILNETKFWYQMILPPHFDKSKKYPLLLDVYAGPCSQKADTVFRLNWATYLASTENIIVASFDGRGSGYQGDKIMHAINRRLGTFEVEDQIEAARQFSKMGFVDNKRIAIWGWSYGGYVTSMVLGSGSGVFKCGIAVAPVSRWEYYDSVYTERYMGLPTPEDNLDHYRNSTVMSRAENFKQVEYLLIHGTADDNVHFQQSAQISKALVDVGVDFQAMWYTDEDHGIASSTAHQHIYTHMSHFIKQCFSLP
The target in series [4] is T1, Serine protease hepsin. Kind of series: Inhibition of doxycycline induced Hepsin in human MCF10A cells using Boc-QRR-AMC as substrate preincubated for 24 hrs followed by doxycycline induction for 24 hrs and subsequent addition of substrate by fluorescence assay. Type of series: cell-based.
The target in series [5] is T2, Suppressor of tumorigenicity 14 protein (Homo sapiens) (UniProt Q9Y5Y6).
T2 sequence (whole entry): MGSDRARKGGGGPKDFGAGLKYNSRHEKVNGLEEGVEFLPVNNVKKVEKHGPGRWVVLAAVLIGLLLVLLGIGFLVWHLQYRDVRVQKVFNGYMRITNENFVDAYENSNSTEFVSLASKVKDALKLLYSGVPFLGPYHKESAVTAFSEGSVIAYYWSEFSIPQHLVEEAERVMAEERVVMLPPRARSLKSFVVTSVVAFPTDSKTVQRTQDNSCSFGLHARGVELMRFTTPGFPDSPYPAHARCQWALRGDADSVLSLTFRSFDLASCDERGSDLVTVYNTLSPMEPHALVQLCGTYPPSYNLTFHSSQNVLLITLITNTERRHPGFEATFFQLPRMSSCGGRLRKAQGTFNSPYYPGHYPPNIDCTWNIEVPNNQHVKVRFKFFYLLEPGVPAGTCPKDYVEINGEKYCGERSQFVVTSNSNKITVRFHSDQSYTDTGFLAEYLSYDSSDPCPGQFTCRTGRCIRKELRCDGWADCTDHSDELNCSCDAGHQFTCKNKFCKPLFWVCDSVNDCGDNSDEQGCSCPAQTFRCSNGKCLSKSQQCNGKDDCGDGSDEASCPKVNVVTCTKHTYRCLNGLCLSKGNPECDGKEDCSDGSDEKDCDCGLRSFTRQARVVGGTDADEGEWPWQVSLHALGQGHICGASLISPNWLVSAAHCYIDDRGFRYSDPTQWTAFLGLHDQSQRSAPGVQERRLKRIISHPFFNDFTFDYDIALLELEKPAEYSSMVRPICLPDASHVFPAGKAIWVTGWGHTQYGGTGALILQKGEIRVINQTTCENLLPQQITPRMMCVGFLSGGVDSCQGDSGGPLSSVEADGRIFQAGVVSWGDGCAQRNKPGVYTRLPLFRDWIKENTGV
Kind of series: Inhibition of matriptase (unknown origin) using BOC-QAR-AMC as substrate at 10 uM after 15 mins by fluorescence assay relative to control. The method in brief: as §2

Series [6] concerns the target Urokinase-type plasminogen activator (Homo sapiens, UniProt P00749). Kind of series: Inhibition of recombinant C-terminal His10-tagged human uPA (M1 to L431 residues) expressed in mouse NS0 cells using Z-GGR-AMC as substrate after 15 mins by automated fluorescence assay. The method in brief:
(§3)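 On-line assay integrated with the flow-synthesis platform: a 20 µL aliquot of each product solution captured automatically, HPLC-purified, then diluted and assayed.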

In series [7] the target is Serine protease hepsin (Homo sapiens, UniProt P05981, D161E/R162K). Kind of series: Inhibition of recombinant C-terminal His10-tagged human Hepsin (R45 to […] residues) D161E/ R162K double mutant expressed in mouse NS0 cells using Boc-QRR-AMC as substrate after 15 mins by automated fluorescence assay. Put shortly: as §3
Series [8] deals with Coagulation factor X (Homo sapiens) (UniProt P00742). Kind of series: Inhibition of factor 10a (unknown origin) at 1 uM after 15 mins by fluorescence assay relative to control. The method in brief: as §2
Coagulation factor X (Homo sapiens), sequence (P00742 41-179 limits assumed): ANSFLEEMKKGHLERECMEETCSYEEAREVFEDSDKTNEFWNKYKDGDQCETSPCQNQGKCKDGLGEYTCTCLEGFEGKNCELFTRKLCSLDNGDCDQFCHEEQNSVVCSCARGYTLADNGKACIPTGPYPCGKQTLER
Coagulation factor X (Homo sapiens), sequence (P00742 235-488 limits assumed): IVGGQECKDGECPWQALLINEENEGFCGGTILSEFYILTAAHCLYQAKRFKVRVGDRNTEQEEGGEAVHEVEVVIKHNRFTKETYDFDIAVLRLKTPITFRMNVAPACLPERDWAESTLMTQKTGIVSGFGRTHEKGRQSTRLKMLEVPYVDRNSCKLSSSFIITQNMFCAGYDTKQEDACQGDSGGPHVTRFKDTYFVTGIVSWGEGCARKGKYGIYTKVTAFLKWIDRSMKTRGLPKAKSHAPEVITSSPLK
Series [9] is described as follows: Chromatographic hydrophobicity index, log D of the compound at pH 7 by HPLC/UV analysis. It is filed as physicochemical. The conditions noted are these: buffer.
For series [10], the system named is Serine protease hepsin (Homo sapiens), P05981 [D161E,R162K]. Kind of series: Inhibition of recombinant C-terminal His10-tagged human Hepsin (R45 to […] residues) D161E/ R162K double mutant expressed in mouse NS0 cells assessed as decrease in HGF alpha chain formation at 1 uM incubated for 30 mins in presence of recombinant human pro-HGF by immunoblot method. Type of series: cell-based. Put shortly:
(§4)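 Recombinant human Pro-HGF incubated with recombinant human hepsin plus inhibitor at 37°C for 30 min; processing analysed by immunoblot with an antibody recognizing Pro-HGF and the α and β chains.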

Series [11] shares this test system. Kind of series: Inhibition of recombinant C-terminal His10-tagged human Hepsin (R45 to […] residues) D161E/ R162K double mutant expressed in mouse NS0 cells assessed as decrease in HGF beta chain formation at 1 uM incubated for 30 mins in presence of recombinant human pro-HGF by immunoblot method. Type of series: cell-based. Put shortly: as §4
Series [12] deals with T1, Serine protease hepsin. Kind of series: Inhibition of doxycycline induced hepsin-mediated loss of desmosomal junctions in human MCF10A cells at 1 to 10 uM preincubated for 30 mins followed by doxycycline addition measured after 6 hrs by desmoglein 2 staining-based confocal immunofluorescence microscopic analysis. It is filed as cell-based. Put shortly:
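MCF10A-Indu20-hepsin cells on coverslips pretreated 30 min with 1 or 10 µM compound or DMSO, then 100 ng/mL Dox for 6 h. Desmoglein 2 immunofluorescence: continuous pericellular staining scored positive, discontinuous or absent scored negative. Cells counted in 10 fields per treatment across three biological replicates; reported as percentages.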

Series [13] concerns the target T1, Serine protease hepsin. Kind of series: Inhibition of doxycycline induced hepsin-mediated conversion of Pro-HGF into active form in human MCF10A cells assessed as decrease in MET phosphorylation (Tyr1243/1245) at 1 to 10 uM preincubated for 30 mins followed by recombinant human pro-HGF addition measured after 30 mins by immunoblot method. It is filed as cell-based. The method in brief: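 Dox-induced MCF10A-Indu20-hepsin cells given DMSO or inhibitor for 30 min, then 50 ng/mL recombinant human Pro-HGF; MET phosphorylation (Tyr1243/1245) detected by immunoblotting.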

Series [14] deals with T1, Serine protease hepsin. Kind of series: Inhibition of hepsin-mediated conversion of Pro-HGF into active form in human Hs578T cells assessed as decrease in MET phosphorylation at 1 uM preincubated for 30 mins followed by recombinant human pro-HGF addition measured after 30 mins by immunoblot method. Type of series: cell-based. Put shortly:
as §1

In series [15] the target is T1, Serine protease hepsin. Kind of series: Inhibition of hepsin-mediated conversion of Pro-HGF into active form in human HCC1937 cells assessed as decrease in MET phosphorylation at 1 uM preincubated for 30 mins followed by recombinant human pro-HGF addition measured after 30 mins by immunoblot method. Type of series: cell-based. The method in brief: as §1

T1 sequence (P05981 1-162 limits assumed): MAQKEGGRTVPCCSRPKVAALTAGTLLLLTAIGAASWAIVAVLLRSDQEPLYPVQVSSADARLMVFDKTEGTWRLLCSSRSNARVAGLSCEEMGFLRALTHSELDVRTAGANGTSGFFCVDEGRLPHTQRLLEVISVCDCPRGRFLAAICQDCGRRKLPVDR
T1 sequence (P05981 163-417 limits assumed): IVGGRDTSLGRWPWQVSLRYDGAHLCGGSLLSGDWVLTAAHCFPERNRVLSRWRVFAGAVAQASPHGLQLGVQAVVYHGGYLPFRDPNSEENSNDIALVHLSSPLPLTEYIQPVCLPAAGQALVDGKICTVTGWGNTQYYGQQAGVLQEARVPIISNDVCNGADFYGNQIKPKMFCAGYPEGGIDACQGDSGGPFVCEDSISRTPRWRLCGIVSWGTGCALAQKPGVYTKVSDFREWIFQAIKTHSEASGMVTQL
Serine protease hepsin (Homo sapiens), P05981 [D161E,R162K], sequence (P05981 whole entry D161E/R162K): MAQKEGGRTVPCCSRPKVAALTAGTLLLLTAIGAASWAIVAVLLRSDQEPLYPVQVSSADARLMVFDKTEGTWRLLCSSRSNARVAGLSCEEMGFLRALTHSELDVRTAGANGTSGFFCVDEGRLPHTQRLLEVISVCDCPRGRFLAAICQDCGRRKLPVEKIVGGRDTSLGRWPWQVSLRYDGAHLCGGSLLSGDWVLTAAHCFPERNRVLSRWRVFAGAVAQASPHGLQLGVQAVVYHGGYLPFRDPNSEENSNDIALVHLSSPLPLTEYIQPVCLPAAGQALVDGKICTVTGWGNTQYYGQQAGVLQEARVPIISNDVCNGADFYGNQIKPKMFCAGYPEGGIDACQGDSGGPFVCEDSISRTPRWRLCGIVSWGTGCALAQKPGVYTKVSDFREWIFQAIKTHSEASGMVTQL

Turning to `N=C(N)c1ccc(NC(=O)[C@H](NS(=O)(=O)c2ccc(F)cc2)C2CCCCC2)cc1`, the inhibition result at Serine protease hepsin [1] is “Active”. Besides, the inhibition in series [2] is 10%; in series [3] it was < 10%; in [5] it was < 10%; in [8] it was < 10%. The IC50 was 1290 nM against Serine protease hepsin [4], > 14000 nM in [6] and 90 nM at Serine protease hepsin [7].

On to `Cc1ccc(S(=O)(=O)N[C@@H](C(=O)Nc2ccc(C(=N)N)cc2)C2CCCCC2)cc1`, for which, on Serine protease hepsin [1], the inhibition entry is “Active”. Also, the inhibition in series [2] is 12%; in series [3], < 10%; in series [5], < 10%; in series [8] it was < 10%. Besides, the chromatographic logD in series [9] came out at 1.3. Moreover, the IC50 on Serine protease hepsin [4] amounted to 990 nM; in [6], 4400 nM; at Serine protease hepsin [7] it was 33 nM.

As to `Cc1ccc(S(=O)(=O)N[C@@H](C(=O)Nc2ccc(C(=N)N)cc2)c2ccccc2)cc1`, the inhibition entry (at Serine protease hepsin [1]; in [10]; in series [11]; at Serine protease hepsin [12]; at Serine protease hepsin [13]; on Serine protease hepsin [14]) was “Active” throughout. Besides, the inhibition entry at Serine protease hepsin [15] was “Active”. In addition, the inhibition in series [2] was 44%; in series [3], < 10%; in [5], < 10%; in series [8] it was < 10%. The compound also yielded an IC50 against Serine protease hepsin [4] of 100 nM.

A word on the inhibition: it is the drop in the measured response relative to a control, in per cent. By IC50 is commonly meant the point on the concentration scale where inhibition reaches its midpoint. As usually defined, the chromatographic logD is a lipophilicity value derived from retention on a column. The low end stands for lower lipophilicity, the high end for higher lipophilicity.
